High-throughput results from PubChem BioAssay.
Most compounds without a hit are left out; they make up all but 9.4% or so of the library.
CSC inhib = cancer stem cell inhibition. cancer stem cell-like cells viability, luminescence. inhibition, % at 7.5 µM. actives 1.1% (n = 300,000); in the data active means inhibition above about 75%; inconclusive means no clear call, values can overlap the other calls; tested in HMLE shEcad cells
Beta cell apopt = blocks beta cell apoptosis. INS-1E cytokine-induced death, ATP luminescence, 48 h; percent of positive-control rescue, neutral wells zero. protection from apoptosis, % (test concentration not listed). actives 0.8% (n = 300,000);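 active means Every replicate reaches about 75%, or at least half do and their mean reaches it too, limit read from the data; inconclusive means At least half of replicates reach the limit but their mean does not; inactive means Under half of replicates reach the limit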;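 further: 0% = cytokine-treated negative control wells and 100% = positive control rescue; higher means more ATP so stronger rescue from cytokine killing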
L major viab = Leishmania major promastigote growth inhibition. Leishmania major promastigotes, resazurin fluorescence viability. inhibition, % at 10 µM. actives 9% (n = 200,000); in the data active means inhibition above about 50%;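 further: promastigotes grown with compound for 44 hours at 28 °C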
Mdm2 MdmX PPI = disrupts the human Mdm2-MdmX interaction; SaOS-2 split-luciferase Mdm2/MdmX complementation, luminescence; inhibition, % at 8 µM; O15151+Q00987; actives 3% (n = 330,000);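 active means inhibition of at least 50% at 8 µM in the primary screen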
SKKanGAS inh = inhibitors of SKKanGAS S. pyogenes growth in kanamycin (SK-promoter or general growth effect); BacTiter-Glo, 6 h; inhibition, % at 7.5 µM; actives 1.3% (n = 300,000); AID 1662;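 active means mean replicate score, as percent of positive control median, at least 50; inconclusive means mean below 50 but one replicate at or above 50; inactive means mean and every replicate below 50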;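 further: strain carries kanamycin resistance gene driven by streptokinase promoter and grows in 40 µg/ml kanamycin; loss of luminescence reflects streptokinase promoter inhibition or plain growth inhibition; 0% = median of DMSO wells and 100% = positive control at its reference dose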
T cruzi repl = blocks replication of Trypanosoma cruzi. T. cruzi beta-gal in NIH3T3, luminescence, 90 h. inhibition, % (test concentration not listed). actives 1.4% (n = 300,000);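 active means mean inhibition across valid replicates above about 55%, limit read from the data; inconclusive means mean below that limit but half or more replicates reach it; inactive means mean below it, under half of replicates reach it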;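 further: signal also drops with host cell toxicity which is not excluded here; 0% = plate median of DMSO wells and 100% = zero luminescence signal; higher percent means less beta-gal luminescence so fewer parasites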
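System: Mouse NIH/3T3 fibroblasts infected with β-gal-expressing T. cruzi Tulahuen C4 | Quantity: NIH/3T3 cells, 5,000 per well | Reagent: 5000 reporter trypomastigotes per well | Dosing: Compound pinned at 50 nL/well, DMSO | Schedule: 3 h host attachment, then at least 90 h co-culture | Detection: GalScreen luminescence, 60 min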
Mdm2 MdmX conf = human Mdm2/MdmX binding inhibition, confirmed; actives 55% (n = 10,000); luminescent assay; inhibition, % at 8 µM; shares compounds with Mdm2 MdmX PPI; in the data active means inhibition above about 40%
Full FLuc ctr = counter-screen for Mdm2/MdmX inhibitors: full-length luciferase; shares compounds with Mdm2 MdmX PPI; SaOS-2 full-length luciferase counterscreen, luminescence; inhibition, % at 8 µM; actives 77% (n = 6,200);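 active means mean inhibition at 8 µM reaching about 37%, which flags the compound as non-specific, limit read from the data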;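 further: p53-null SaOS-2 cells with luciferase driven by a doxycycline-inducible promoter; compound on cells about two nights before reading with doxycycline added after day one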
The depositor's hits bear a star.

Results for CN1Cc2c(c(C#N)c(N)n(C)c2=S)CC1(C)C ?
CSC inhib: -5; Beta cell apopt: 0; L major viab: -3; Mdm2 MdmX PPI: -8; SKKanGAS inh: 2; T cruzi repl: -9

What do the screens show for `Cc1nn(Cc2ccccc2Cl)c(C)c1C(=O)OCC(=O)NC1CCCC(C)C1C` (stereo unspecified)?
CSC inhib: 0; Beta cell apopt: 15; L major viab: 11; Mdm2 MdmX PPI: 17; SKKanGAS inh: 6; T cruzi repl: 5

Results for N#Cc1cc2c(nc1SCC(=O)Nc1cc(Cl)ccc1Cl)C1CCN2CC1 ?
CSC inhib: 45; Beta cell apopt: 13; L major viab: 32; Mdm2 MdmX PPI: 84*; SKKanGAS inh: 8; T cruzi repl: 20; Mdm2 MdmX conf: 99*; Full FLuc ctr: 21

Results for COC(=O)C1=C(c2ccc3ccccc3c2)C[C@@H]2CC[C@H]1N2C(=O)NC1Cc2ccccc2C1 ?
CSC inhib: 38; Beta cell apopt: -8; Mdm2 MdmX PPI: -10

Results for Cc1cc(C(C#N)c2ccc(Cl)cc2)c(Cl)cc1NC(=O)c1cc(I)cc(I)c1O (stereo unspecified) ?
CSC inhib: 96*; Beta cell apopt: 7; Mdm2 MdmX PPI: 54*; SKKanGAS inh: 105*; T cruzi repl: -12; Mdm2 MdmX conf: 12

Results for Brc1ccc2c(c1)C(OC1CN3CCC1CC3)c1ccccc1CS2 (stereo unspecified) ?
CSC inhib: -1; Beta cell apopt: 8; L major viab: 100*; Mdm2 MdmX PPI: 80*; SKKanGAS inh: 1; T cruzi repl: 27; Mdm2 MdmX conf: 67*; Full FLuc ctr: 34

How did COc1ccc2c(c1)C13CCCC[C@@H]1C(C2)N(C)CC3 (stereo partly specified) do in these assays?
CSC inhib: 1; Beta cell apopt: 12; Mdm2 MdmX PPI: 51*; SKKanGAS inh: -3; T cruzi repl: -25; Mdm2 MdmX conf: 25

What do the screens show for `CC(=O)OC[C@]12CCC(C)=C[C@H]1O[C@@H]1[C@H](O)[C@@H](OC(C)=O)[C@@]2(C)[C@]12CO2`?
CSC inhib: -13; Mdm2 MdmX PPI: 100*; Mdm2 MdmX conf: 100*; Full FLuc ctr: 0

How did Cc1[nH]c2ccc(OC(F)(F)F)cc2c1CCNCc1cccc([N+](=O)[O-])c1 do in these assays?
CSC inhib: 33; Beta cell apopt: 7; Mdm2 MdmX PPI: 47; SKKanGAS inh: -2; T cruzi repl: inconclusive

Results for COC(=O)C1=C(c2ccccc2OCc2ccccc2)C[C@@H]2CC[C@H]1N2C(=O)NCc1ccc([N+](=O)[O-])cc1 ?
CSC inhib: 5; Beta cell apopt: -4; Mdm2 MdmX PPI: 31

What do the screens show for `COc1ccc2c(c1O)[C@]13CCN(C)[C@H](C2)[C@@H]1CCC(=O)C3`?
CSC inhib: -16; Beta cell apopt: -6; Mdm2 MdmX PPI: 18; SKKanGAS inh: -3; T cruzi repl: -2

How did COc1ccc(-n2c(O)c(/C=C/C=Nc3ccccc3)c(=O)[nH]c2=O)cc1 do in these assays?
L major viab: 49; Mdm2 MdmX PPI: -8; SKKanGAS inh: -2; T cruzi repl: 2

How did CCn1c(P(C)(=O)O)nc2ccccc21 do in these assays?
CSC inhib: -1; Beta cell apopt: -6; L major viab: -4; Mdm2 MdmX PPI: -12; SKKanGAS inh: -1; T cruzi repl: -4

Results for CCn1c(NN=O)nc2ccccc21 ?
CSC inhib: 52; Beta cell apopt: 99*; L major viab: 53*; Mdm2 MdmX PPI: 77*; SKKanGAS inh: 27; T cruzi repl: inconclusive; Mdm2 MdmX conf: 72*; Full FLuc ctr: 21

What do the screens show for `COC(=O)C(Cc1ccc(N(CCCl)CCCl)cc1)N=Cc1ccccc1O` (stereo unspecified)?
CSC inhib: 83*; Beta cell apopt: 106*; Mdm2 MdmX PPI: 93*; SKKanGAS inh: 8; T cruzi repl: 44; Mdm2 MdmX conf: 83*; Full FLuc ctr: 59*

Results for O=c1c2ccccc2nc(-c2cccs2)n1-c1ccccc1 ?
CSC inhib: 2; Beta cell apopt: 0; L major viab: 1; Mdm2 MdmX PPI: 6; SKKanGAS inh: 5; T cruzi repl: 1

Results for CC(=O)c1c(C)n(C2CCCCC2)c2ccc(O)cc12 ?
CSC inhib: 4; L major viab: 8; Mdm2 MdmX PPI: 82*; SKKanGAS inh: 12; T cruzi repl: -1; Mdm2 MdmX conf: 82*; Full FLuc ctr: 48*

Results for COc1cc2nc(CN3CC=C(c4ccccc4)CC3)[nH]c(=O)c2cc1OC ?
CSC inhib: 90*; Beta cell apopt: 1; Mdm2 MdmX PPI: 79*; SKKanGAS inh: -1; T cruzi repl: 32; Mdm2 MdmX conf: 68*; Full FLuc ctr: 113*

How did NC(N)=N/N=C/c1cn(-c2ccccc2)nc1-c1cccs1 do in these assays?
CSC inhib: -14; Beta cell apopt: 105*; L major viab: 101*; Mdm2 MdmX PPI: 99*; SKKanGAS inh: 7; T cruzi repl: 46; Mdm2 MdmX conf: 94*; Full FLuc ctr: 57*

What do the screens show for `CCOC(=O)C1(CCc2ccccc2)CCN(CC(O)CO)CC1` (stereo unspecified)?
CSC inhib: -5; Mdm2 MdmX PPI: 9; SKKanGAS inh: 5; T cruzi repl: -20

Results for Cc1cc(O)c2c(c1)C(=O)C13C(=C2O)C(=O)[C@H]2[C@@H](O)[C@@H]1[C@H]1[C@H](O)[C@@H]3C(=O)C3=C(O)c4c(O)cc(C)cc4C(=O)C312 (stereo partly specified) ?
CSC inhib: 73; Beta cell apopt: 106*; Mdm2 MdmX PPI: 86*; Mdm2 MdmX conf: 61*; Full FLuc ctr: 30

What do the screens show for `CC(=O)c1c(C)n(Cc2ccccc2)c2ccc(O)cc12`?
CSC inhib: 17; Beta cell apopt: -4; Mdm2 MdmX PPI: 31; SKKanGAS inh: 1; T cruzi repl: -3

Results for Cc1cc(Cc2c(O)[nH]c(=S)[nH]c2=O)ccc1OC(C)C ?
CSC inhib: -2; Beta cell apopt: 0; Mdm2 MdmX PPI: 12; SKKanGAS inh: 0; T cruzi repl: 0

How did Cc1[nH]c2ccc(OC(F)(F)F)cc2c1CCNCc1ccc(Cl)cc1 do in these assays?
CSC inhib: 104*; Beta cell apopt: 21; Mdm2 MdmX PPI: 83*; SKKanGAS inh: 17; T cruzi repl: 40; Mdm2 MdmX conf: 51*; Full FLuc ctr: 48*

How did CCN1/C(=C\C=C\C2=[N+](CC)c3ccccc3C2(C)C)C(C)(C)c2ccccc21 do in these assays?
CSC inhib: 93*; Beta cell apopt: 119*; L major viab: 99*; Mdm2 MdmX PPI: 97*; SKKanGAS inh: 58*; T cruzi repl: 55*; Mdm2 MdmX conf: 96*; Full FLuc ctr: 7
